# Measured values reported in ChEMBL document CHEMBL1123290, “Synthesis, antimalarial activity, and quantitative structure-activity relationships of tebuquine and a series of related 5-[(7-chloro-4-quinolinyl)amino]-3-[(alkylamino)methyl] [1,1'-biphenyl]-2-ols and N omega-oxides” (1986).
# Experiments:
# Assay type in all cases: functional
# [1] = test system: Mus musculus; experiment: Antimalarial activity, administered as a single subcutaneous dose of 640 mg/kg, 72 hrs post infection measured as number of mice (Mus musculus) surviving at 60 days post infection
# How it was run: (§1)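 Mice were infected with a normal drug-sensitive Plasmodium berghei strain. At 72 h postinfection each received one subcutaneous dose of compound dissolved or suspended in peanut oil, in five-mouse groups per dose. The read-out was the number of mice alive at 60 days postinfection, which were scored as cured.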
# [2] = test system: Plasmodium berghei; experiment: Change in mean survival time for control (average 6.2 days) versus treated mice (Mus musculus) 72 hrs after 10 mg/kg subcutaneous dose
# [3] = test system: Mus musculus; experiment: Antimalarial activity, administered as a single subcutaneous dose of 80 mg/kg, 72 hrs post infection measured as number of mice (Mus musculus) surviving at 60 days post infection; how it was run: as §1
# [4] = test system: Plasmodium berghei; experiment: Change in mean survival time for control (average 6.2 days) versus treated mice (Mus musculus) 72 hrs after 320 mg/kg subcutaneous dose
# [5] = test system: Plasmodium berghei; experiment: Change in mean survival time for control (average 6.2 days) versus treated mice (Mus musculus) 72 hrs after 20 mg/kg subcutaneous dose
# [6] = test system: Plasmodium berghei; experiment: Antimalarial activity as 60-day survivors in infected mice (Mus musculus) after single 20 mg/kg subcutaneous dose 72hr post infection; how it was run: as §1
# [7] = test system: Plasmodium berghei; experiment: Change in mean survival time for control (average 6.2 days) versus treated mice (Mus musculus) 72 hrs after […] subcutaneous dose
# [8] = test system: Plasmodium berghei; experiment: Antimalarial activity in primary screen
# [9] = test system: Plasmodium berghei; experiment: Change in mean survival time for control (average 6.2 days) versus treated mice (Mus musculus) 72 hrs after 160 mg/kg subcutaneous dose
# [10] = test system: Plasmodium berghei; experiment: Antimalarial activity as 60-day survivors in infected mice (Mus musculus) after single 320mg/kg subcutaneous dose 72 hr post infection; how it was run: as §1
# [11] = test system: Plasmodium berghei; experiment: Change in mean survival time for control (average 6.2 days) versus treated mice (Mus musculus) 72 hrs after 5 mg/kg subcutaneous dose
# [12] = test system: Plasmodium berghei; experiment: Change in mean survival time for control (average 6.2 days) versus treated mice (Mus musculus) 72 hrs after […] subcutaneous dose
# [13] = test system: Plasmodium berghei; experiment: Antimalarial activity as 60-day survivors in Plasmodium berghei infected mice (Mus musculus) after single 160mg/kg subcutaneous dose 72 hr post infection; how it was run: as §1
# [14] = test system: Mus musculus; experiment: Antimalarial activity, administered as a single subcutaneous dose of 40 mg/kg, 72 hrs post infection measured as number of mice (Mus musculus) surviving at 60 days post infection; how it was run: as §1
# [15] = test system: Plasmodium berghei; experiment: Change in mean survival time for control (average 6.2 days) versus treated mice (Mus musculus) 72 hrs after 640 mg/kg subcutaneous dose
# [16] = test system: Plasmodium berghei; experiment: Change in mean survival time for control (average of 6.2 days) versus treated mice (Mus musculus) 72 hrs after 80 mg/kg subcutaneous dose
# [17] = test system: Plasmodium berghei; experiment: Difference in mean survival time in mice (Mus musculus) (control = 6.2 days) after single 40mg/kg subcutaneous dose 72hr post infection
SMILES,No. of mice cured [1],Delta MST [2],No. of mice cured [3],Delta MST [4],Delta MST [5],No. of mice cured [6],Delta MST [7],ED30 [8],Delta MST [9],No. of mice cured [10],Delta MST [11],Delta MST [12],No. of mice cured [13],No. of mice cured [14],Delta MST [15],Delta MST [16],Delta MST [17]
CCN(CC)Cc1cc(Nc2ccnc3cc(Cl)ccc23)cc(-c2ccccc2Cl)c1O,5,14.7 days,5,41.9 days,17.2 days,2,0.7 days,15.3 mg/kg,41.9 days,4,4.7 days,0.3 days,4,5,–,–,–
CCN(CC)Cc1cc(Nc2ccnc3cc(Cl)ccc23)cc(-c2ccccc2C(F)(F)F)c1O,4,3.1 days,1,30.7 days,12.5 days,–,0.3 days,34.7 mg/kg,–,4,1.1 days,-0.3 days,5,1,20.7 days,25.5 days,18.5 days
CCN(CC)Cc1cc(Nc2ccnc3cc(Cl)ccc23)cc(-c2ccncc2)c1O,2,2.1 days,1,21.2 days,5.5 days,–,-0.1 days,89 mg/kg,21.7 days,1,1.9 days,0.5 days,1,–,25 days,11.5 days,9.3 days
CCCN(CCC)Cc1cc(Nc2ccnc3cc(Cl)ccc23)cc(-c2ccc(Cl)cc2)c1O,3,6.8 days,3,29.6 days,11.2 days,–,0.4 days,–,26.6 days,4,3.8 days,0.8 days,2,1,18.1 days,27.6 days,24.4 days
CCN(CC)Cc1cc(Nc2ccnc3cc(Cl)ccc23)cc(-c2c(F)cccc2F)c1O,4,8.3 days,2,–,12.2 days,1,0.1 days,23.7 mg/kg,–,5,7.9 days,2.7 days,5,1,36.8 days,24.1 days,16.9 days
CCN(CC)Cc1cc(Nc2ccnc3cc(Cl)ccc23)cc(-c2cccc3ccccc23)c1O,2,0.7 days,–,11.2 days,0.3 days,–,0.1 days,4200 mg/kg,6.6 days,1,-0.3 days,-0.1 days,–,–,8.1 days,5.8 days,2.3 days
CN(C)Cc1cc(Nc2ccnc3cc(Cl)ccc23)cc(-c2ccc(Cl)cc2)c1O,1,20.4 days,4,14.4 days,36.8 days,3,1.2 days,6.2 mg/kg,–,1,14.2 days,6 days,5,4,18.7 days,45.4 days,18.8 days
